This note sets out measurements from ChEMBL document CHEMBL1148346, “Tiplaxtinin, a novel, orally efficacious inhibitor of plasminogen activator inhibitor-1: design, synthesis, and preclinical characterization” (J Med Chem, 2004).

In data set [1] the target is Plasminogen activator inhibitor 1 (Homo sapiens, UniProt P05121). The experiment in a line: Inhibition of human plasminogen activator inhibitor-1.
Data set [2] has as its system Canis familiaris. The experiment in a line: Oral efficacy in dog thrombosis model at 3 mg/kg expressed as coronary flow reduction.
Data set [3] is described as follows: Cmax after single intravenous bolus of 1 mg/kg in rats. On the set-up: dose 1 mg/kg, route intravenous. The following applies: rat, in vivo. Type of data set: ADME, organism-based.
Data set [4] can be described thus: Relative bioavailability after oral dose of compound at 3 mg/kg in dogs. Type of data set: ADME, organism-based, Canis lupus familiaris. The following applies: dog, in vivo. In a few lines:
(§1)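 Male beagle dogs given a single oral dose of 3 mg/kg. Plasma sampled, with Cmax and half-life derived and relative bioavailability calculated.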

Data set [5] deals with Rattus norvegicus. The experiment in a line: Oral efficacy in rat thrombosis model at 1 mg/kg expressed as thrombus weight. Type of data set: functional. In a few lines:
(§2)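 Anesthetized, instrumented rats dosed orally before chemical induction of an occlusive carotid artery thrombus. Time to occlusion, carotid flow, patency and thrombus weight compared with vehicle, four rats per group, mean ± SEM.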

The nature of data set [6]: Cmax after single intravenous bolus of 1 mg/kg in dogs. Type of data set: ADME, organism-based, Canis lupus familiaris. More on the design: dose 1 mg/kg, route intravenous. Particulars: dog, in vivo. In a few lines: (§3)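 Male beagle dogs given a single iv bolus of 1 mg/kg. Plasma sampled, with apparent half-life, Cmax and AUC0-∞ derived.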
The nature of data set [7]: AUC after administration at 100 mg/kg/day in dogs. Particulars: dog, plasma. The data set is classed as ADME, organism-based, Canis lupus familiaris.
The nature of data set [8]: Half-life after oral dose of compound at 3 mg/kg in dogs. On the set-up: dose 3 mg/kg, route oral. The data set is classed as ADME, organism-based, Canis lupus familiaris. Particulars: dog, in vivo. In a few lines: as §1
Data set [9] can be described thus: Apparent half-life after single intravenous bolus of 1 mg/kg in rats. The data set is classed as ADME, organism-based. On the set-up: dose 1 mg/kg, route intravenous. Particulars: rat, in vivo.
A short description of data set [10]: AUC0-24 after repeated oral dose of compound at 1 mg/kg in rats. The data set is classed as ADME, organism-based. On the set-up: time < 24 hr, dose 1 mg/kg, route oral. Particulars: rat, plasma. In a few lines:
(§4)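 Male SD rats given repeated oral doses of 1 mg/kg. Plasma concentrations measured, with Cmax, half-life and AUC0-24 derived.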

Data set [11] in a line: Cmax after oral dose of compound at 3 mg/kg in dogs. The data set is classed as ADME, organism-based, Canis lupus familiaris. More on the design: dose 3 mg/kg, route oral. The following applies: dog, in vivo. In a few lines:
as §1

Data set [12] in a line: Half-life after repeated oral dose of compound at 1 mg/kg in rats. Type of data set: ADME, organism-based. More on the design: dose 1 mg/kg, route oral. Particulars: rat, in vivo. In a few lines: as §4
Data set [13] can be described thus: Cmax after repeated oral dose of compound at 1 mg/kg in rats. Type of data set: ADME, organism-based. More on the design: dose 1 mg/kg, route oral. The following applies: rat, in vivo. The gist of the method: as §4
Data set [14] concerns Canis familiaris. The experiment in a line: Oral efficacy in dog thrombosis model at 3 mg/kg expressed as spontaneous reperfusion. Type of data set: functional, Canis lupus familiaris. The gist of the method: (§5)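 Anesthetized dogs dosed orally, then an electrolytic injury made in the coronary artery lumen. Occlusion was taken as zero flow, and flow, occlusion time and spontaneous reperfusion were monitored over 4 h. Three dogs per group, mean ± SEM.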

In data set [15] the test system is Rattus norvegicus. The experiment in a line: Oral efficacy in rat thrombosis model at 1 mg/kg expressed as arterial occlusion. Type of data set: functional. The gist of the method: as §2
Data set [16] deals with Rattus norvegicus. The experiment in a line: Oral efficacy in rat thrombosis model at 1 mg/kg expressed as occlusion time. The data set is classed as functional. The gist of the method:
as §2

Data set [17] can be described thus: AUC after administration at 2000 mg/kg/day in rats. Particulars: rat, plasma. Type of data set: ADME, organism-based.
A short description of data set [18]: Apparent half-life after single intravenous bolus of 1 mg/kg in dogs. The data set is classed as ADME, organism-based, Canis lupus familiaris. More on the design: dose 1 mg/kg, route intravenous. Particulars: dog, in vivo. The gist of the method: as §3
In data set [19] the test system is Canis familiaris. Description: Oral efficacy in dog thrombosis model at 3 mg/kg expressed as arterial occlusion. Type of data set: functional, Canis lupus familiaris. The gist of the method:
as §5

A short description of data set [20]: AUC0-infinity after single intravenous bolus of 1 mg/kg in dogs. The data set is classed as ADME, organism-based, Canis lupus familiaris. More on the design: time infinity, dose 1 mg/kg, route intravenous. The following applies: dog, plasma. The gist of the method: as §3
Data set [21] relates to Rattus norvegicus. Description: Oral efficacy in rat thrombosis model at 1 mg/kg expressed as carotid flow reduction. The data set is classed as functional. The gist of the method: as §2
Data set [22] has as its system Canis familiaris. Description: Oral efficacy in dog thrombosis model at 3 mg/kg expressed as occlusion time. The data set is classed as functional, Canis lupus familiaris. The gist of the method:
as §5

Data set [23] is described as follows: AUC0-infinity after single intravenous bolus of 1 mg/kg in rats. The data set is classed as ADME, organism-based. More on the design: time infinity, dose 1 mg/kg, route intravenous. The following applies: rat, plasma.

Plasminogen activator inhibitor 1, sequence (P05121 whole entry): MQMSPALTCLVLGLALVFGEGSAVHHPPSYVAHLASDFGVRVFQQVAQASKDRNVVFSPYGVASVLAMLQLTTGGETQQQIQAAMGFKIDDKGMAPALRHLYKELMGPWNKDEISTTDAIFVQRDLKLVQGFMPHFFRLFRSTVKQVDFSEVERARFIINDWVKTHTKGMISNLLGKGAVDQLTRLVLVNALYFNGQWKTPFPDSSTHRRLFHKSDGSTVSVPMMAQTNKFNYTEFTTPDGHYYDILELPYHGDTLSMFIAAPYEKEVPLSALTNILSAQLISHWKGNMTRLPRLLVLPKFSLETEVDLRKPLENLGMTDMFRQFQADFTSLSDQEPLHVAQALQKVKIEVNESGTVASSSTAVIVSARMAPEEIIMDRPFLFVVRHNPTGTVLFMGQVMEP

As a reminder, the IC50 is the concentration that inhibits the measured activity by half. Read a low IC50 as greater potency. `CN(C)CCSc1ccc(/C=c2\[nH]c(=O)/c(=C/c3ccccc3)[nH]c2=O)s1` came in with an IC50 in data set [1] of 8 µM.
Usually Cmax stands for the peak of the concentration-time curve. In general, bioavailability refers to dose-corrected exposure relative to a reference, in per cent. By AUC is commonly meant concentration integrated over time. A lower AUC goes with less exposure. As usually defined, the half-life is the time in which the quantity being followed falls by half. What is called AUC(0-inf) is the area under the concentration-time curve extrapolated to infinity. Low values mean less exposure, high ones more exposure. Turning to `O=C(O)C(=O)c1cn(Cc2ccccc2)c2ccc(-c3ccc(OC(F)(F)F)cc3)cc12` [TIPLASININ], the Coronary flow reduction with Canis familiaris [2] is 66%. The Cmax in data set [3] is 4950 ng/mL; in data set [6] it was 13400 ng/mL; in [11] it was 2140 ng/mL; in [13] it was 230 ng/mL. This molecule displayed a bioavailability in data set [4] of 32%. The Thrombus weight in the data set with Rattus norvegicus [5] was found to be 0.5 mg. Besides, the values for the AUC in data set [7] and in data set [17] were approximately 613 µg·h/mL and approximately 1510 µg·h/mL, respectively. For the same molecule, the half-life is 5.42 h in data set [8], 2.95 h in data set [9], 4.1 h in data set [12] and 3.73 h in data set [18]. This molecule had an AUC at 24 h in data set [10] of 0.96 µg·h/mL. In addition, the Spontaneous reperfusion in the data set with Canis familiaris [14] worked out at 100%. For the same molecule, the results for the Arterial occlusion in the data set with Rattus norvegicus [15] and with Canis familiaris [19] were 25% and 100%, respectively. Further, the Occlusion time in the data set with Rattus norvegicus [16] came out at 50.5 min; in the data set on Canis familiaris [22] it was 71.6 min. The AUC(0-inf) in [20] worked out at 20.5 µg·h/mL; in data set [23], 2.45 µg·h/mL. This molecule also came in with a Carotid flow reduction in the data set with Rattus norvegicus [21] of 47.3%.
In the case of `COc1cccc(-c2ccc3c(c2)c(C(=O)C(=O)O)cn3Cc2ccc(C(C)(C)C)cc2)c1`, half-maximal inhibition in data set [1] (IC50) required 21 µM.
The same measure, in the same setting: the value for `CC(C)(C)c1ccc(Cn2cc(C(=O)C(=O)O)c3cc(-c4ccc(OC(F)(F)F)cc4)ccc32)cc1` was 16 µM.
The same measure, in the same setting: the value for `O=C(O)c1ccc(-n2c(-c3ccccc3)cc3c2CCc2ccccc2-3)cc1O` was 13 µM.
On the same count and under the same terms, in the case of `O=C(O)C(=O)c1cn(Cc2ccccc2)c2cc(-c3ccc(OC(F)(F)F)cc3)ccc12` it was 17 µM; in that of `O=C(Nc1ccc(Cl)c(Cl)c1)c1ccc(CNc2cc([N+](=O)[O-])ccc2C(=O)O)cc1`, 13 µM.
For the molecule `CC(C)(C)c1ccc(Cn2cc(C(=O)C(=O)O)c3cc(-c4cccc(C(C)(C)C)c4)ccc32)cc1`, it took 10 µM to reach half-maximal inhibition in [1] (IC50).
Turning to `O=C(O)C(=O)c1cn(Cc2ccccc2)c2cccc(-c3ccc(OC(F)(F)F)cc3)c12`, the IC50 in data set [1] is more than 50 µM.
Still for that read-out and setting: the value for `Cc1cccc(-c2ccc3c(c2)c(C(=O)C(=O)O)cn3Cc2ccc(C(C)(C)C)cc2)c1` [ALEPLASININ] was 8.6 µM; that for `O=C(O)C(=O)c1cn(Cc2ccc(F)cc2)c2cc(-c3ccccc3)ccc12` was 35 µM.
In turn, `CC(C)(C)c1ccc(Cn2cc(C(=O)C(=O)O)c3ccc(-c4ccc(OC(F)(F)F)cc4)cc32)cc1` had an IC50 in data set [1] of more than 50 µM.
Same read-out and setting: in the case of `O=C(O)C(=O)c1cn(Cc2ccccc2)c2cc(-c3ccccc3)ccc12` it was 26 µM.
